Test results taken from ChEMBL document CHEMBL1123757, “Selective thromboxane synthetase inhibitors and antihypertensive agents. New derivatives of 4-hydrazino-5H-pyridazino[4,5-b]indole, 4-hydrazinopyridazino[4,5-a]indole, and related compounds” (J Med Chem, 1987).

What was measured:
Rattus norvegicus [1] = test: Antihypertensive activity in spontaneously hypertensive rats (SHR) measured by percentage fall in arterial pressure (AP) at 25 mg/kg administered intraperitoneally at 24 h; No significance; type: functional, organism-based; parameters: dose 25 mg/kg; conditions: Artery
Procedure, shortened: (§1)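 Unanesthetized Okamoto-strain SHR, male and female, 8 weeks old, 300–350 g, systolic pressure ≥190 mmHg, heart rate 400–650 beats/min; five animals per dose. Given ip at 2.5 mL/kg, dissolved or suspended in normal saline or saline with 0.2% (carboxymethyl)cellulose and 1.0% Tween 80. Tail AP and CR recorded by mechanical transduction at set times; reported as percentage fall from control.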

Homo sapiens [2] = species: Homo sapiens; test: In vitro inhibition of platelet aggregation induced by ADP-II (PRP incubated for 5 minutes at 37 degree C) at 10e-5 M; No significance; type: functional
Procedure, shortened: (§2)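 Human venous blood anticoagulated with 3.8% sodium citrate (1:9). PRP from centrifugation at 800 rpm for 10 min at room temperature. Count adjusted with PPP to […]. Compound in saline with 10% ethylene glycol is added to PRP and incubated at 37 °C before the agonist. Agonists: ADP 2×10^-5 M, AA 0.6 mM, PGH2 2.8 μM, adrenaline 0.6 μM. Born absorbance aggregometry; n = 5.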

Rattus norvegicus [3] = test: Antihypertensive activity in spontaneously hypertensive rats (SHR) measured by percentage fall in cardiac rhythm (CR) at 25 mg/kg administered perorally at 5 h;No significance; type: functional, organism-based; parameters: dose 25 mg/kg; conditions: Heart
Procedure, shortened: (§3)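 Conscious SHR (Okamoto strain), 8 weeks old, male and female, 300–350 g, systolic BP ≥190 mmHg, CR 400–650 beats/min. Given ip or po at 2.5 mL/kg in normal saline or saline with 0.2% (carboxymethyl)cellulose and 1.0% Tween 80. Tail AP and CR recorded by mechanical transduction at 1, 3, 5 and 24 h, five animals per dose. Effect expressed as % fall versus control.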

Homo sapiens [4] = species: Homo sapiens; test: No significance in vitro inhibition of platelet aggregation induced by ADP-II (PRP incubated for 60 minutes at 37 degree C) at 10e-5 M;No significance; type: functional; procedure, shortened: as §2
Homo sapiens [5] = species: Homo sapiens; test: In vitro inhibition of platelet aggregation induced by AA (PRP incubated for 60 minutes at 37 degree C) at 10e-5 M; No significance; type: functional; procedure, shortened: as §2
Rattus norvegicus [6] = test: Antihypertensive activity in spontaneously hypertensive rats (SHR) measured by percentage fall in arterial pressure (AP) at 1 mg/kg administered intraperitoneally at 24 h;No significance; type: functional, organism-based; parameters: dose 1 mg/kg; conditions: Artery; procedure, shortened: as §1
Rattus norvegicus [7] = test: Antihypertensive activity in spontaneously hypertensive rats (SHR) measured by percentage fall in cardiac rhythm (CR) at 5 mg/kg administered intraperitoneally at 24 h;No significance; type: functional, organism-based; parameters: dose 5 mg/kg; conditions: Heart; procedure, shortened: as §3
Rattus norvegicus [8] = test: Antihypertensive activity in spontaneously hypertensive rats (SHR) measured by percentage fall in arterial pressure (AP) at 1 mg/kg administered intraperitoneally at 5 h;No significance; type: functional, organism-based; parameters: dose 1 mg/kg; conditions: Artery; procedure, shortened: as §1
Rattus norvegicus [9] = test: Antihypertensive activity in spontaneously hypertensive rats (SHR) measured by percentage fall in cardiac rhythm (CR) at 25 mg/kg administered perorally at 24 h;No significance; type: functional, organism-based; parameters: dose 25 mg/kg; conditions: Heart; procedure, shortened: as §3
Homo sapiens [10] = species: Homo sapiens; test: In vitro inhibition of platelet aggregation induced by […] (PRP incubated for 5 minutes at 37 degree C) at 10e-5 M; No significance; type: functional
Rattus norvegicus [11] = test: Antihypertensive activity in spontaneously hypertensive rats (SHR) measured by percentage fall in arterial pressure (AP) at 1 mg/kg administered intraperitoneally at 3 h;No significance; type: functional, organism-based; parameters: dose 1 mg/kg; conditions: Artery; procedure, shortened: as §1
Rattus norvegicus [12] = test: Antihypertensive activity in spontaneously hypertensive rats (SHR) measured by percentage fall in cardiac rhythm (CR) at 5 mg/kg administered intraperitoneally at 5 h;No significance; type: functional, organism-based; parameters: dose 5 mg/kg; conditions: Heart; procedure, shortened: as §3
Homo sapiens [13] = species: Homo sapiens; test: In vitro inhibition of platelet aggregation induced by ADP-II (PRP incubated for 5 minutes at 37 degree C) at 10e-5 M; type: functional; procedure, shortened: as §2
Homo sapiens [14] = species: Homo sapiens; test: In vitro inhibition of platelet aggregation induced by AA (PRP incubated for 60 minutes at 37 degree C) at 5e-6 M;No significance; type: functional; procedure, shortened: as §2
Rattus norvegicus [15] = test: Antihypertensive activity in spontaneously hypertensive rats (SHR) measured by percentage fall in cardiac rhythm (CR) at 25 mg/kg administered intraperitoneally at 5 h; type: functional, Heart; conditions: route intraperitoneal; procedure, shortened: as §3
Homo sapiens [16] = species: Homo sapiens; test: In vitro inhibition of platelet aggregation induced by AA (PRP incubated for 60 minutes at 37 degree C) at 10e-5 M;No significance; type: functional; procedure, shortened: as §2
Rattus norvegicus [17] = test: Antihypertensive activity in spontaneously hypertensive rats (SHR) measured by percentage fall in cardiac rhythm (CR) at 25 mg/kg administered intraperitoneally at 3 h; type: functional, Heart; conditions: route intraperitoneal; procedure, shortened: as §1
Homo sapiens [18] = species: Homo sapiens; test: In vitro inhibition of platelet aggregation induced by ADP-II (PRP incubated for 60 minutes at 37 degree C) at 10e-5 M; type: functional; conditions: 1 h; procedure, shortened: as §2
Rattus norvegicus [19] = test: Antihypertensive activity in spontaneously hypertensive rats (SHR) measured by percentage fall in cardiac rhythm (CR) at 25 mg/kg administered intraperitoneally at 24 h; type: functional, Heart; conditions: route intraperitoneal; procedure, shortened: as §1
Rattus norvegicus [20] = test: Antihypertensive activity in spontaneously hypertensive rats (SHR) measured by percentage fall in arterial pressure (AP) at 25 mg/kg administered intraperitoneally at 3 h;No significance; type: functional, organism-based; parameters: dose 25 mg/kg; conditions: Artery; procedure, shortened: as §1
Rattus norvegicus [21] = test: Antihypertensive activity in spontaneously hypertensive rats (SHR) measured by percentage fall in arterial pressure (AP) at 25 mg/kg administered intraperitoneally at 24 h;No significance; type: functional, organism-based; parameters: dose 25 mg/kg; conditions: Artery; procedure, shortened: as §1
Rattus norvegicus [22] = test: Antihypertensive activity in spontaneously hypertensive rats (SHR) measured by percentage fall in arterial pressure (AP) at 25 mg/kg administered intraperitoneally at 5 h;No significance; type: functional, organism-based; parameters: dose 25 mg/kg; conditions: Artery; procedure, shortened: as §1
Homo sapiens [23] = species: Homo sapiens; test: In vitro inhibition of platelet aggregation induced by DD (PRP incubated for 5 minutes at 37 degree C) at 10e-5 M;No significance; type: functional; procedure, shortened: as §2
Homo sapiens [24] = species: Homo sapiens; test: In vitro inhibition of platelet aggregation induced by […] (PRP incubated for 5 minutes at 37 degree C) at 5 e-6 M;No significance; type: functional

In the case of `NNc1[nH]ncc2c3cc(OCc4ccccc4)ccc3nc1-2`, the “Decrease in AP” value (Rattus norvegicus [1]) was “No significant values”, the inhibition (Homo sapiens [2]) was “No significant values” and the “Decrease in CR” value (Rattus norvegicus [3]) was “No significant values”. The inhibition (Homo sapiens [4]) was “No significant values”, the inhibition (Homo sapiens [5]) was “No significant values” and the “Decrease in AP” value (Rattus norvegicus [6]) was “No significant values”. For the same compound, the “Decrease in CR” value (Rattus norvegicus [7]) was “No significant values”, the “Decrease in AP” value (Rattus norvegicus [8]) was “No significant values” and the “Decrease in CR” value (Rattus norvegicus [9]) was “No significant values”. For the same compound, the inhibition (Homo sapiens [10]) was “No significant values”, the “Decrease in AP” value (Rattus norvegicus [11]) was “No significant values” and the “Decrease in CR” value (Rattus norvegicus [12]) was “No significant values”.
In the case of `Oc1ccc2[nH]c3c(O)nncc3c2c1`, the inhibition at 10 µM (Homo sapiens [13]) was 87%, the inhibition (Homo sapiens [14]) was “No significant values” and the “Decrease in CR” value (Rattus norvegicus [15]) was -7%. For the same compound, the inhibition (Homo sapiens [16]) was “No significant values”, the “Decrease in CR” value (Rattus norvegicus [17]) was -11% and the inhibition at 10 µM (Homo sapiens [18]) was 100%. The “Decrease in CR” value (Rattus norvegicus [19]) was -8%, the “Decrease in AP” value (Rattus norvegicus [20]) was “No significant values” and the “Decrease in AP” value (Rattus norvegicus [21]) was “No significant values”. For the same compound, the “Decrease in AP” value (Rattus norvegicus [22]) was “No significant values”, the inhibition (Homo sapiens [23]) was “No significant values” and the inhibition (Homo sapiens [24]) was “No significant values”.
